Source: ChEMBL document CHEMBL5058577, “EUbOPEN Chemogenomics Library 2 (Multiplex)” (2022)

System: HEK-293T
Assay: Multiplex assay against HEK293T
Format: toxicity, cell-based
Conditions: human
How it was run: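 Live cells were stained at seeding with Hoechst33342, BioTracker Green Microtubule Cytoskeleton Dye, MitoTracker Red and Annexin V Alexa Fluor 680, then imaged on a CQ1 microscope at 37°C and 5% CO2 after compound addition. CellPathfinder machine-learning gating split cells into Hoechst high-intensity objects or normal cells. Normal cells were split into healthy, pyknosed or fragmented nuclei, and pyknosed cells into mitotic or apoptotic. Tubulin, mitochondrial-mass and membrane-permeability phenotypes are per cents of healthy-nucleus cells.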

[1] = 12 h, 1 µM, compound concentration 1 uM, replicate 1
[2] = 12 h, 1 µM, compound concentration 1 uM, replicate 2
[3] = 12 h, 10 µM, compound concentration 10 uM, replicate 1
[4] = 12 h, 10 µM, compound concentration 10 uM, replicate 2
[5] = 24 h, 1 µM, compound concentration 1 uM, replicate 1
[6] = 24 h, 1 µM, compound concentration 1 uM, replicate 2
[7] = 24 h, 10 µM, compound concentration 10 uM, replicate 1
[8] = 24 h, 10 µM, compound concentration 10 uM, replicate 2
[9] = 48 h, 1 µM, compound concentration 1 uM, replicate 1
[10] = 48 h, 1 µM, compound concentration 1 uM, replicate 2
[11] = 48 h, 10 µM, compound concentration 10 uM, replicate 1
[12] = 48 h, 10 µM, compound concentration 10 uM, replicate 2

COCCn1c(C)c(C)s/c1=N\C(=O)C1C(C)(C)C1(C)C
Population Apoptotic (%) [1]: 37% | Population Fragmented Nuclei (%) [1]: 10% | Population Healthy Nuclei (%) [1]: 77% | Population Hoechst High Intensity Objects (%) [1]: 6% | Population Membrane Permeable-Phenotype (%) [1]: 0% | Population Mitochondria Different-Phenotype (%) [1]: 45% | Population Mitotic Cells (%) [1]: 62% | Population Normal (%) [1]: 93% | Population Pyknosed Nuclei (%) [1]: 12% | Population Tubulin-Different-Phenotype (%) [1]: 29% | Total Cell Count [1]: 335 | Population Apoptotic (%) [2]: 41% | Population Fragmented Nuclei (%) [2]: 5% | Population Healthy Nuclei (%) [2]: 82% | Population Hoechst High Intensity Objects (%) [2]: 4% | Population Mitochondria Different-Phenotype (%) [2]: 77% | Population Mitotic Cells (%) [2]: 58% | Population Normal (%) [2]: 95% | Population Tubulin-Different-Phenotype (%) [2]: 26% | Total Cell Count [2]: 304 | Population Apoptotic (%) [3]: 77% | Population Fragmented Nuclei (%) [3]: 33% | Population Healthy Nuclei (%) [3]: 52% | Population Hoechst High Intensity Objects (%) [3]: 18% | Population Membrane Permeable-Phenotype (%) [3]: 0% | Population Mitochondria Different-Phenotype (%) [3]: 91% | Population Mitotic Cells (%) [3]: 22% | Population Normal (%) [3]: 81% | Population Pyknosed Nuclei (%) [3]: 13% | Population Tubulin-Different-Phenotype (%) [3]: 67% | Total Cell Count [3]: 80 | Population Apoptotic (%) [4]: 53% | Population Fragmented Nuclei (%) [4]: 8% | Population Healthy Nuclei (%) [4]: 75% | Population Hoechst High Intensity Objects (%) [4]: 11% | Population Mitochondria Different-Phenotype (%) [4]: 72% | Population Mitotic Cells (%) [4]: 46% | Population Normal (%) [4]: 88% | Population Pyknosed Nuclei (%) [4]: 16% | Population Tubulin-Different-Phenotype (%) [4]: 38% | Total Cell Count [4]: 315 | Population Apoptotic (%) [5]: 19% | Population Fragmented Nuclei (%) [5]: 7% | Population Healthy Nuclei (%) [5]: 81% | Population Hoechst High Intensity Objects (%) [5]: 4% | Population Membrane Permeable-Phenotype (%) [5]: 0% | Population Mitochondria Different-Phenotype (%) [5]: 26% | Population Mitotic Cells (%) [5]: 80% | Population Normal (%) [5]: 95% | Population Pyknosed Nuclei (%) [5]: 11% | Population Tubulin-Different-Phenotype (%) [5]: 20% | Total Cell Count [5]: 447 | Population Apoptotic (%) [6]: 35% | Population Fragmented Nuclei (%) [6]: 8% | Population Hoechst High Intensity Objects (%) [6]: 7% | Population Mitochondria Different-Phenotype (%) [6]: 47% | Population Mitotic Cells (%) [6]: 64% | Population Normal (%) [6]: 92% | Population Pyknosed Nuclei (%) [6]: 10% | Population Tubulin-Different-Phenotype (%) [6]: 17% | Total Cell Count [6]: 383 | Population Apoptotic (%) [7]: 71% | Population Fragmented Nuclei (%) [7]: 30% | Population Healthy Nuclei (%) [7]: 61% | Population Hoechst High Intensity Objects (%) [7]: 15% | Population Membrane Permeable-Phenotype (%) [7]: 0% | Population Mitochondria Different-Phenotype (%) [7]: 53% | Population Mitotic Cells (%) [7]: 28% | Population Normal (%) [7]: 84% | Population Pyknosed Nuclei (%) [7]: 8% | Population Tubulin-Different-Phenotype (%) [7]: 36% | Total Cell Count [7]: 101 | Population Apoptotic (%) [8]: 45% | Population Fragmented Nuclei (%) [8]: 11% | Population Healthy Nuclei (%) [8]: 75% | Population Hoechst High Intensity Objects (%) [8]: 7% | Population Mitochondria Different-Phenotype (%) [8]: 62% | Population Mitotic Cells (%) [8]: 54% | Population Normal (%) [8]: 92% | Population Pyknosed Nuclei (%) [8]: 13% | Population Tubulin-Different-Phenotype (%) [8]: 30% | Total Cell Count [8]: 376 | Population Apoptotic (%) [9]: 20% | Population Fragmented Nuclei (%) [9]: 13% | Population Healthy Nuclei (%) [9]: 75% | Population Hoechst High Intensity Objects (%) [9]: 3% | Population Membrane Permeable-Phenotype (%) [9]: 0% | Population Mitochondria Different-Phenotype (%) [9]: 22% | Population Mitotic Cells (%) [9]: 79% | Population Normal (%) [9]: 96% | Population Pyknosed Nuclei (%) [9]: 11% | Population Tubulin-Different-Phenotype (%) [9]: 14% | Total Cell Count [9]: 649 | Population Apoptotic (%) [10]: 45% | Population Fragmented Nuclei (%) [10]: 11% | Population Healthy Nuclei (%) [10]: 81% | Population Mitochondria Different-Phenotype (%) [10]: 31% | Population Mitotic Cells (%) [10]: 55% | Population Normal (%) [10]: 97% | Population Pyknosed Nuclei (%) [10]: 7% | Population Tubulin-Different-Phenotype (%) [10]: 12% | Total Cell Count [10]: 567 | Population Apoptotic (%) [11]: 60% | Population Fragmented Nuclei (%) [11]: 18% | Population Healthy Nuclei (%) [11]: 73% | Population Hoechst High Intensity Objects (%) [11]: 2% | Population Membrane Permeable-Phenotype (%) [11]: 2% | Population Mitochondria Different-Phenotype (%) [11]: 30% | Population Mitotic Cells (%) [11]: 40% | Population Normal (%) [11]: 97% | Population Pyknosed Nuclei (%) [11]: 8% | Population Tubulin-Different-Phenotype (%) [11]: 31% | Total Cell Count [11]: 191 | Population Apoptotic (%) [12]: 38% | Population Fragmented Nuclei (%) [12]: 13% | Population Healthy Nuclei (%) [12]: 79% | Population Hoechst High Intensity Objects (%) [12]: 4% | Population Membrane Permeable-Phenotype (%) [12]: 0% | Population Mitochondria Different-Phenotype (%) [12]: 46% | Population Mitotic Cells (%) [12]: 61% | Population Normal (%) [12]: 95% | Population Pyknosed Nuclei (%) [12]: 6% | Population Tubulin-Different-Phenotype (%) [12]: 24% | Total Cell Count [12]: 493

COc1ccc2[nH]c(I)c(CCNC(C)=O)c2c1 [IODOMELATONIN]
Population Apoptotic (%) [1]: 42% | Population Fragmented Nuclei (%) [1]: 4% | Population Healthy Nuclei (%) [1]: 80% | Population Hoechst High Intensity Objects (%) [1]: 5% | Population Membrane Permeable-Phenotype (%) [1]: 1% | Population Mitochondria Different-Phenotype (%) [1]: 43% | Population Mitotic Cells (%) [1]: 57% | Population Normal (%) [1]: 94% | Population Pyknosed Nuclei (%) [1]: 14% | Population Tubulin-Different-Phenotype (%) [1]: 35% | Total Cell Count [1]: 388 | Population Apoptotic (%) [2]: 59% | Population Fragmented Nuclei (%) [2]: 5% | Population Healthy Nuclei (%) [2]: 84% | Population Hoechst High Intensity Objects (%) [2]: 7% | Population Membrane Permeable-Phenotype (%) [2]: 0% | Population Mitochondria Different-Phenotype (%) [2]: 64% | Population Mitotic Cells (%) [2]: 40% | Population Normal (%) [2]: 92% | Population Pyknosed Nuclei (%) [2]: 10% | Population Tubulin-Different-Phenotype (%) [2]: 32% | Total Cell Count [2]: 400 | Population Apoptotic (%) [3]: 38% | Population Fragmented Nuclei (%) [3]: 11% | Population Healthy Nuclei (%) [3]: 77% | Population Hoechst High Intensity Objects (%) [3]: 8% | Population Membrane Permeable-Phenotype (%) [3]: 0% | Population Mitochondria Different-Phenotype (%) [3]: 52% | Population Mitotic Cells (%) [3]: 61% | Population Normal (%) [3]: 91% | Population Pyknosed Nuclei (%) [3]: 10% | Population Tubulin-Different-Phenotype (%) [3]: 29% | Total Cell Count [3]: 445 | Population Apoptotic (%) [4]: 46% | Population Fragmented Nuclei (%) [4]: 8% | Population Hoechst High Intensity Objects (%) [4]: 12% | Population Mitochondria Different-Phenotype (%) [4]: 62% | Population Mitotic Cells (%) [4]: 53% | Population Normal (%) [4]: 87% | Population Pyknosed Nuclei (%) [4]: 14% | Population Tubulin-Different-Phenotype (%) [4]: 25% | Total Cell Count [4]: 316 | Population Apoptotic (%) [5]: 38% | Population Fragmented Nuclei (%) [5]: 8% | Population Healthy Nuclei (%) [5]: 80% | Population Hoechst High Intensity Objects (%) [5]: 3% | Population Membrane Permeable-Phenotype (%) [5]: 1% | Population Mitochondria Different-Phenotype (%) [5]: 24% | Population Mitotic Cells (%) [5]: 61% | Population Normal (%) [5]: 96% | Population Pyknosed Nuclei (%) [5]: 11% | Population Tubulin-Different-Phenotype (%) [5]: 23% | Total Cell Count [5]: 511 | Population Apoptotic (%) [6]: 44% | Population Fragmented Nuclei (%) [6]: 9% | Population Healthy Nuclei (%) [6]: 78% | Population Hoechst High Intensity Objects (%) [6]: 8% | Population Membrane Permeable-Phenotype (%) [6]: 0% | Population Mitochondria Different-Phenotype (%) [6]: 37% | Population Mitotic Cells (%) [6]: 55% | Population Normal (%) [6]: 91% | Population Tubulin-Different-Phenotype (%) [6]: 14% | Total Cell Count [6]: 497 | Population Apoptotic (%) [7]: 32% | Population Fragmented Nuclei (%) [7]: 11% | Population Healthy Nuclei (%) [7]: 77% | Population Hoechst High Intensity Objects (%) [7]: 5% | Population Membrane Permeable-Phenotype (%) [7]: 1% | Population Mitochondria Different-Phenotype (%) [7]: 31% | Population Mitotic Cells (%) [7]: 67% | Population Normal (%) [7]: 94% | Population Pyknosed Nuclei (%) [7]: 10% | Population Tubulin-Different-Phenotype (%) [7]: 25% | Total Cell Count [7]: 568 | Population Apoptotic (%) [8]: 40% | Population Fragmented Nuclei (%) [8]: 5% | Population Healthy Nuclei (%) [8]: 81% | Population Hoechst High Intensity Objects (%) [8]: 9% | Population Membrane Permeable-Phenotype (%) [8]: 0% | Population Mitochondria Different-Phenotype (%) [8]: 48% | Population Mitotic Cells (%) [8]: 59% | Population Normal (%) [8]: 90% | Population Pyknosed Nuclei (%) [8]: 12% | Population Tubulin-Different-Phenotype (%) [8]: 21% | Total Cell Count [8]: 360 | Population Apoptotic (%) [9]: 26% | Population Fragmented Nuclei (%) [9]: 12% | Population Healthy Nuclei (%) [9]: 79% | Population Hoechst High Intensity Objects (%) [9]: 4% | Population Membrane Permeable-Phenotype (%) [9]: 1% | Population Mitochondria Different-Phenotype (%) [9]: 19% | Population Mitotic Cells (%) [9]: 73% | Population Normal (%) [9]: 95% | Population Pyknosed Nuclei (%) [9]: 7% | Population Tubulin-Different-Phenotype (%) [9]: 16% | Total Cell Count [9]: 770 | Population Apoptotic (%) [10]: 31% | Population Hoechst High Intensity Objects (%) [10]: 5% | Population Mitochondria Different-Phenotype (%) [10]: 22% | Population Mitotic Cells (%) [10]: 68% | Population Normal (%) [10]: 94% | Population Pyknosed Nuclei (%) [10]: 8% | Population Tubulin-Different-Phenotype (%) [10]: 14% | Total Cell Count [10]: 622 | Population Apoptotic (%) [11]: 23% | Population Fragmented Nuclei (%) [11]: 16% | Population Healthy Nuclei (%) [11]: 77% | Population Hoechst High Intensity Objects (%) [11]: 1% | Population Membrane Permeable-Phenotype (%) [11]: 1% | Population Mitochondria Different-Phenotype (%) [11]: 16% | Population Mitotic Cells (%) [11]: 76% | Population Normal (%) [11]: 98% | Population Pyknosed Nuclei (%) [11]: 5% | Population Tubulin-Different-Phenotype (%) [11]: 11% | Total Cell Count [11]: 860 | Population Apoptotic (%) [12]: 25% | Population Fragmented Nuclei (%) [12]: 15% | Population Healthy Nuclei (%) [12]: 75% | Population Hoechst High Intensity Objects (%) [12]: 2% | Population Membrane Permeable-Phenotype (%) [12]: 0% | Population Mitochondria Different-Phenotype (%) [12]: 24% | Population Mitotic Cells (%) [12]: 74% | Population Normal (%) [12]: 97% | Population Pyknosed Nuclei (%) [12]: 9% | Population Tubulin-Different-Phenotype (%) [12]: 16% | Total Cell Count [12]: 613
